49 compounds from ChEMBL document CHEMBL3244233, “Synthesis and biological activities of some N6- and N9-carbamoyladenines and related ribonucleosides” (1977) can be followed below.

Bounds are passed on as bounds.

Format in all cases: functional
Test [1] is described as follows: Growth inhibition of human Nc37 cells assessed as viable cells at 10^-4 M after 72 hrs relative to control. Conditions: NC-37, 72 h, read-out: Activity. The method in brief: (§1)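 Nc 37 cells come from a normal human buffy coat, RPMI 6410 from the buffy coat of a myeloblastic leukemia patient, and L1210 is mouse leukemia. Cells were grown in RPMI 1640 with 10% fetal calf serum and exposed to compound at 10^-4 M in medium containing 0.5% Me2SO for 72 h. Viable cell number is expressed as percent of 0.5% Me2SO controls and scored as ++ 30-60%, + 60-80%, ± 80-90%, NA 90-110%.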

Test [2] can be described thus: Growth inhibition of human RPMI6410 cells assessed as viable cells at 10^-4 M after 72 hrs relative to control. To be noted: RPMI 6410, 72 h, read-out: Activity. The method in brief:
as §1

Test [3] deals with L1210. Description: Growth inhibition of mouse L1210 cells assessed as viable cells at 10^-4 M after 72 hrs relative to control. To be noted: L1210, 72 h, read-out: Activity. A digest of the protocol:
as §1

Test [4] has as its system L1210. Description: Growth inhibition of mouse L1210 cells at 10^-4 M after 72 hrs relative to control. Conditions: L1210, 72 h, read-out: GI. The method in brief: as §1

On to `CNC(=O)n1cnc2c(NC)ncnc21`, for which the viability at 100 µM stood at 30% in test [1], 60% in test [2] and 90% in the test on L1210 [3].
Turning to `Nc1ncnc2c1ncn2C(=O)NC(Cc1ccccc1)C(=O)OCc1ccccc1` (centres undefined), the viability at 100 µM stood at 60% in test [1], 90% in test [2] and 30% with L1210 [3].
Consider `CCCCNC(=S)n1cnc2c(N)ncnc21`, for which the viability at 100 µM (in test [1]; in test [2]; in the test on L1210 [3]) was 60% in each case.
On to `CC(=O)OC[C@H]1O[C@@H](n2cnc3c(NC(=O)Nc4ccc(Cl)cc4)ncnc32)[C@H](OC(C)=O)[C@@H]1OC(C)=O`, for which the viability at 100 µM in test [1] was 30%; in test [2] it was 30%; with L1210 [3], over 30%.
For `CC(C)(C)NC(=O)n1cnc2c(N)ncnc21`, in the test on L1210 [4], the inhibition of growth at 100 µM was at least 70%. For the same compound, the figures for the viability at 100 µM (in test [1]; in test [2]; with L1210 [3]) were 60%, 60% and over 30%, respectively.
Turning to `O=C(NCCc1ccccc1Cl)Nc1ncnc2[nH]cnc12`, the viability at 100 µM turned out to be 30% in test [1], 60% in test [2] and 60% with L1210 [3].
Turning to `O=C(Nc1ccc(Br)cc1)Nc1ncnc2c1ncn2C(=O)Nc1ccc(Br)cc1`, the viability at 100 µM in test [1] was 60%.
Regarding `CCOC(=O)n1cnc2c(NC)ncnc21`, the viability at 100 µM is 30% in test [1], 30% in test [2] and 90% in the test on L1210 [3].
`Nc1ncnc2c1ncn2C(=O)NC1CCCCC1`: the inhibition of growth at 100 µM in the test on L1210 [4] is at least 70%. Also, the viability at 100 µM in test [1] is 30%; in test [2], 30%; in the test with L1210 [3], over 30%.
`CC(OCc1ccccc1)C(NC(=O)n1cnc2c(N)ncnc21)C(=O)OCc1ccccc1` (centres undefined): in the test with L1210 [4], the inhibition of growth at 100 µM is at least 70%. Further, the viability at 100 µM is 60% in test [1], 60% in test [2] and over 30% in the test with L1210 [3].
Take `Nc1ncnc2c1ncn2C(=O)NCC(=O)OCc1ccccc1`: the inhibition of growth at 100 µM in the test on L1210 [4] was at least 70%. Besides, the values for the viability at 100 µM (in test [1]; in test [2]; in the test on L1210 [3]) were 60%, 80% and over 30%, respectively.
In the case of `C=CCNC(=O)Nc1ncnc2[nH]cnc12`, the viability at 100 µM (in test [1]; in test [2]; in the test with L1210 [3]) was 60% throughout.
For `CCCCNC(=O)Nc1ncnc2c1ncn2C(=O)NCCCC`, the viability at 100 µM is 90% in test [1], 60% in test [2] and 30% with L1210 [3].
The corresponding values for `Nc1ncnc2c1ncn2C(=O)Nc1ccccc1` are 90%, 60% and 30%.
Take `CCOC(=O)CNC(=O)n1cnc2c(N)ncnc21`: the viability at 100 µM was found to be 60% in test [1], 60% in test [2] and 30% with L1210 [3].
`CC(=O)n1cnc2c(N)ncnc21`: the viability at 100 µM stood at 90% in test [1], 90% in test [2] and 30% with L1210 [3].
Take `CNC(=O)Nc1ncnc2c1ncn2C(=O)Nc1ccccc1`: the viability at 100 µM in test [1] is 90%; in test [2], 90%; in the test on L1210 [3], 30%.
With `CCCCNC(=S)Nc1ncnc2[nH]cnc12`, the viability at 100 µM in test [1] amounted to 30%; in test [2] it was 60%; in the test on L1210 [3] it was 30%.
`CNC(=O)Nc1ncnc2c1ncn2C(=O)NC`: the viability at 100 µM was found to be 90% in test [1], 80% in test [2] and 80% in the test with L1210 [3].
On to `O=C(Nc1ccccc1)Nc1ncnc2[nH]cnc12`, for which the viability at 100 µM in test [1] worked out at 60%; in test [2], 80%; in the test with L1210 [3] it was 60%.
As to `COc1ccc(NC(=O)Nc2ncnc3c2ncn3C(=O)NC(C)(C)C)cc1`, the viability at 100 µM turned out to be 90% in test [1], 80% in test [2] and 80% with L1210 [3].
As to `CC(C)(C)CNC(=O)Nc1ncnc2c1ncn2[C@@H]1O[C@H](CO)[C@@H](O)[C@H]1O`, the viability at 100 µM was 90% in test [1], 90% in test [2] and 80% in the test with L1210 [3].
As to `C=CCNC(=O)n1cnc2c(N)ncnc21`, the inhibition of growth at 100 µM with L1210 [4] was at least 70%. Also, the viability at 100 µM in test [1] was 30%; in test [2], 60%; in the test on L1210 [3] it was over 30%.
With `Cc1ccccc1NC(=O)Nc1ncnc2c1ncn2C(=O)Nc1ccccc1C`, the figures for the viability at 100 µM (in test [1]; in test [2]; in the test on L1210 [3]) were 60%, 90% and 60%, respectively.
As to `COc1ccc(NC(=O)Nc2ncnc3c2ncn3C(=O)Nc2ccc(OC)cc2)cc1`, the viability at 100 µM in test [1] came to 90%; in test [2], 90%; with L1210 [3], 30%.
On to `O=C(Nc1ccccc1F)Nc1ncnc2c1ncn2[C@@H]1O[C@H](CO)[C@@H](O)[C@H]1O`, for which the viability at 100 µM in test [1] turned out to be 60%; in test [2], 30%; in the test with L1210 [3] it was 30%.
For `CCCC(=O)n1cnc2c(N)ncnc21`, the viability at 100 µM came out at 90% in test [1], 60% in test [2] and 60% in the test on L1210 [3].
Consider `CC(C)(C)NC(=O)n1cnc2c(NC(=O)Nc3ccccc3F)ncnc21`, for which the viability at 100 µM in test [1] is 60%; in test [2], 60%; in the test with L1210 [3] it was over 30%.
For the compound `CNc1ncnc2c1ncn2C(=O)NC(C)(C)C`, the viability at 100 µM (in test [1]; in test [2]; with L1210 [3]) was 60% throughout.
For the compound `CNC(=O)N(C)c1ncnc2c1ncn2C(=O)NC`, the viability at 100 µM was 30% in test [1], 60% in test [2] and 30% with L1210 [3].
As for `O=C(NCCc1ccccc1Cl)Nc1ncnc2c1ncn2[C@@H]1O[C@H](CO)[C@@H](O)[C@H]1O`, the viability at 100 µM in test [1] is 60%.
Turning to `O=C(Nc1ncnc2[nH]cnc12)NC1CCCCC1`, the viability at 100 µM (in test [1]; in test [2]; in the test on L1210 [3]) was 60% in each case.
`O=C(Nc1ccccc1)Nc1ncnc2c1ncn2C(=O)Nc1ccccc1`: the viability at 100 µM in test [1] was 60%; in test [2], 80%; in the test with L1210 [3], 30%.
`O=C(O)CNC(=O)CNC(=O)Nc1ncnc2[nH]cnc12`: the viability at 100 µM (in test [1]; in test [2]; in the test with L1210 [3]) was 90% in each case.
For the compound `O=C(Nc1ccc(F)cc1)Nc1ncnc2[nH]cnc12`, the results for the viability at 100 µM (in test [1]; in test [2]; with L1210 [3]) were 90%, 90% and 30%, respectively.
For the compound `CC(C)(C)NC(=O)Nc1ncnc2[nH]cnc12`, the viability at 100 µM (in test [1]; in test [2]; in the test with L1210 [3]) was 60% each time.
Take `O=C(Nc1ccccc1C(F)(F)F)Nc1ncnc2[nH]cnc12`: the viability at 100 µM came out at 30% in test [1] and 90% in test [2].
For the compound `CCOC(=O)CNC(=O)N(C)c1ncnc2c1ncn2C(=O)NCC(=O)OCC`, the viability at 100 µM in test [1] was 90%; in test [2], 90%; in the test with L1210 [3] it was 60%.
In the case of `CN(C(=O)Nc1ccccc1Cl)c1ncnc2c1ncn2C(=O)Nc1ccccc1Cl`, the viability at 100 µM in test [1] worked out at 90%; in test [2], 60%; in the test on L1210 [3], 30%.
In the case of `CC(C)C(NC(=O)n1cnc2c(N)ncnc21)C(=O)OCc1ccccc1` (centres undefined), the viability at 100 µM in test [1] is 60%; in test [2] it was 30%; with L1210 [3], 30%.
For `Nc1ncnc2c1ncn2C(=O)N[C@@H](Cc1ccccc1)C(=O)O`, the inhibition of growth at 100 µM in the test on L1210 [4] is at least 70%. Besides, the values for the viability at 100 µM (in test [1]; in test [2]; with L1210 [3]) were 30%, 80% and over 30%, respectively.
For the compound `CN(C(=O)Nc1ccccc1)c1ncnc2c1ncn2C(=O)Nc1ccccc1`, the viability at 100 µM is 90% in test [1], 60% in test [2] and 30% with L1210 [3].
For `CC(=O)OC[C@H]1O[C@@H](n2cnc3c(NC(=O)Nc4ccccc4Cl)ncnc32)[C@H](OC(C)=O)[C@@H]1OC(C)=O`, in that order: 30%, 30% and over 30%.
Take `Cc1ccc(NC(=O)Nc2[nH]cnc3ncnc2-3)cc1`: the viability at 100 µM in test [1] was 90%; in test [2], 60%; with L1210 [3] it was over 30%.
Turning to `CCCCNC(=O)n1cnc2c(N)ncnc21`, in the test with L1210 [4], the inhibition of growth at 100 µM is at least 70%. Also, the viability at 100 µM in test [1] is 30%; in test [2], 30%; in the test on L1210 [3], over 30%.
On to `Nc1ncnc2c1ncn2C(=O)Nc1ccccc1F`, for which the values for the viability at 100 µM (in test [1]; in test [2]; in the test on L1210 [3]) were 90%, 60% and 60%, respectively.
`CNC(=S)Nc1ncnc2[nH]cnc12`: the viability at 100 µM (in test [1]; in test [2]; with L1210 [3]) was 60% in each case.
With `CCCCCCCC(=O)n1cnc2c(N)ncnc21`, the figures for the viability at 100 µM (in test [1]; in test [2]; in the test on L1210 [3]) were 60%, 60% and 30%, respectively.
For `CCCCNC(=O)Nc1ncnc2[nH]cnc12`, the values for the viability at 100 µM (in test [1]; in test [2]; in the test on L1210 [3]) were 60%, 60% and 30%, respectively.
